From ChEMBL document CHEMBL1157688, “Novel tumor-targeted RGD peptide-camptothecin conjugates: synthesis and biological evaluation” (Bioorg Med Chem, 2010)

Key:
Mus musculus [1] = test: AUC (0 to infinity) in nude mouse xenografted with human A2780 cells at 48 mg/kg, sc QD for 5 days; format: ADME, organism-based; parameters: time infinity, dose 48 mg/kg, route subcutaneous; conditions: in vivo, 120 h
A498 [2] = test: Cellular uptake in human A498 cells at IC50 after 48 hrs by HPLC-FL analysis; format: ADME, cell-based; conditions: a498, 48 h
In short: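 A-498 cells (6.2×10^5 per dish) were treated 24 h after seeding and sampled at 5, 24, 48 and 72 h. Cells were PBS-washed, scraped and pelleted, then lysed by five freeze-thaw cycles. Lysates were extracted with methanol/acetonitrile (1:1) and analyzed by isocratic HPLC with fluorescence detection. Lysate protein was measured by Bradford assay.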

Integrin alpha-V/beta-5 [3] = target: T1, Integrin alpha-V/beta-5 (Homo sapiens, UniProt P06756+P18084); test: Inhibition of integrin alphaVbeta5 receptor-mediated adhesion of human A2780 cells to vitronectin after 1 hr by toluidine blue staining; format: cell-based
In short: (§1)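 Wells were coated 2 h at room temperature with human vitronectin and blocked 1 h with 1% BSA. Tumor cells in serum-free medium with 1% BSA were plated with compounds at 0.1 to 100 and incubated 1 h. Cells were washed with PBS, fixed 10 min in 4% paraformaldehyde and stained 10 min with 1% toluidine blue.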
Target sequence in this assay (P06756 31-889 limits assumed): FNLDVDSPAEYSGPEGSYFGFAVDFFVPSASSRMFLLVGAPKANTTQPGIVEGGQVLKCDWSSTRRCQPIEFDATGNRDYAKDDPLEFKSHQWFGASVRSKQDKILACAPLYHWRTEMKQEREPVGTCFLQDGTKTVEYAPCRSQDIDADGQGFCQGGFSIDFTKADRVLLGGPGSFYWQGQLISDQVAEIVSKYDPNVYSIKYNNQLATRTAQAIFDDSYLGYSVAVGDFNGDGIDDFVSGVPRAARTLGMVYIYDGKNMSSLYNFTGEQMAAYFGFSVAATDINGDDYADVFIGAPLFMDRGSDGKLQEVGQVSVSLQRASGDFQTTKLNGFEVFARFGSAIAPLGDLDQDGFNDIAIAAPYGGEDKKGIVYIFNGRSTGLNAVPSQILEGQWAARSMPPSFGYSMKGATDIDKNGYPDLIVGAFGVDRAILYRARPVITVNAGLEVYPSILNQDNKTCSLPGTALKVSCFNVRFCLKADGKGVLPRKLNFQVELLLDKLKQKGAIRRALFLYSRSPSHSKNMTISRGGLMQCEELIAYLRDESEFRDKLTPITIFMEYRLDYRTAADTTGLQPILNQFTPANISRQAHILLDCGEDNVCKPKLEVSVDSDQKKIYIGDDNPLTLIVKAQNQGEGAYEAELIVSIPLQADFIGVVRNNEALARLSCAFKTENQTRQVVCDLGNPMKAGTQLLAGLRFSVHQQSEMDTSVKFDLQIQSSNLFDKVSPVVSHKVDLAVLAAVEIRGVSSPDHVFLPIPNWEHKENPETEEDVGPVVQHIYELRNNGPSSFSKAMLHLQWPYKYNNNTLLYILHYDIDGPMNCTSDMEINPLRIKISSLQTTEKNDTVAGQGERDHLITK
Target sequence in this assay (P06756 891-1048 limits assumed): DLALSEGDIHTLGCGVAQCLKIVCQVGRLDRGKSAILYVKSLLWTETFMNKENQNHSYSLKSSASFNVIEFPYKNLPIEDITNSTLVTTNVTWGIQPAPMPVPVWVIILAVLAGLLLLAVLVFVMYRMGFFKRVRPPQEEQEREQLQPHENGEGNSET
Target sequence in this assay (P18084 24-799 limits assumed): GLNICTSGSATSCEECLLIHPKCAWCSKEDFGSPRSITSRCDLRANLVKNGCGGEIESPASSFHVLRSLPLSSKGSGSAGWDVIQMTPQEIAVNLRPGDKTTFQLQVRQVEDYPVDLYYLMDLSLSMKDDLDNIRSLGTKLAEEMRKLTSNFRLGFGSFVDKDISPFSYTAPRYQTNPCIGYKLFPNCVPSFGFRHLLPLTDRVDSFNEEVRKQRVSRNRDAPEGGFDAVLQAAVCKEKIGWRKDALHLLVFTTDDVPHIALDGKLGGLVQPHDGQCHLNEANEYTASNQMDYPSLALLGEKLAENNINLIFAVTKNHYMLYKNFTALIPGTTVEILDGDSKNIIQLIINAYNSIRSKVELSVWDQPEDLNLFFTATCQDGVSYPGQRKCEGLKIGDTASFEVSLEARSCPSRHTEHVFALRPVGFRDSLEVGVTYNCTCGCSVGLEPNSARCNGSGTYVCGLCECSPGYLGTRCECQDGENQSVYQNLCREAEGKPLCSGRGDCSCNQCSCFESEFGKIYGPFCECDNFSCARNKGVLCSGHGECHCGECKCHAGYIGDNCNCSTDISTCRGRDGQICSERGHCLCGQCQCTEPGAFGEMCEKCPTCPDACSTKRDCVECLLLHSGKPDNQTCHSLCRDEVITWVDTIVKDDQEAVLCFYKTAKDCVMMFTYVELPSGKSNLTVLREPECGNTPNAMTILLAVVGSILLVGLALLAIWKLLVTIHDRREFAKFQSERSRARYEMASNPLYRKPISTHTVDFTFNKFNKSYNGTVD

A498 [4] = test: Cytotoxicity against human A498 cells after 72 hrs by sulforhodamine B assay; format: functional, cell-based; conditions: A498, 72 h
In short: (§2)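 Tumor cells were seeded in 96-well plates and exposed the next day to a range of drug concentrations for 72 h. Surviving cells were quantified by sulforhodamine B staining, and IC50 ± SD was derived by curve fitting.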

A2780 [5] = test: Cytotoxicity against human A2780 cells after 72 hrs by sulforhodamine B assay; format: functional, cell-based; conditions: A2780, 72 h; in short: as §2
Integrin alpha-V/beta-3 [6] = target: T2, Integrin alpha-V/beta-3 (Homo sapiens, UniProt P05106+P06756); test: Inhibition of integrin alphaVbeta3 receptor-mediated adhesion of human A498 cells to vitronectin after 1 hr by toluidine blue staining; format: cell-based; in short: as §1
Target sequence in this assay (P05106 27-788 limits assumed): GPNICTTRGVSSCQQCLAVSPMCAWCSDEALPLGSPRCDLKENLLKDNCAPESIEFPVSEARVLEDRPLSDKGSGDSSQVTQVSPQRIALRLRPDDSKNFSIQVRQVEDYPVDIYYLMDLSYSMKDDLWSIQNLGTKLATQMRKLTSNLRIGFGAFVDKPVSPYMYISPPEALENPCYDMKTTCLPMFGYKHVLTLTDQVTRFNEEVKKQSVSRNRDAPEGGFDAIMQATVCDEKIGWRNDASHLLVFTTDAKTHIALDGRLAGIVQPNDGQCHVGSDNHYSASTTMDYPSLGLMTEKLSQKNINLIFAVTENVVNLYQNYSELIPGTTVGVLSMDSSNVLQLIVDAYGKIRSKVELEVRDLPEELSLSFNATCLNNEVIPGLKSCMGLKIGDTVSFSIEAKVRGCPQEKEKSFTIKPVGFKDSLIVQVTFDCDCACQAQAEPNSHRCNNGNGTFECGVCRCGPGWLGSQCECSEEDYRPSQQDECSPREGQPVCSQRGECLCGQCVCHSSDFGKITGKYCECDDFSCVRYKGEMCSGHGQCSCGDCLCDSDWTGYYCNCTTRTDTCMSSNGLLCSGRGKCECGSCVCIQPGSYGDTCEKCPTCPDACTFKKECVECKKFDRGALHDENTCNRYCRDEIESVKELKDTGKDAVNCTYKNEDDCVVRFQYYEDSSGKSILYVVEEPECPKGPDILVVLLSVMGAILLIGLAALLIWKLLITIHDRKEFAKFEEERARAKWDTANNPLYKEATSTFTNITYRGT
Target sequence in this assay (P06756 31-889 limits assumed): as the sequence (P06756 31-889 limits assumed) above
Target sequence in this assay (P06756 891-1048 limits assumed): as the sequence (P06756 891-1048 limits assumed) above

Integrin alpha-V/beta-5 [7] = target: T1, Integrin alpha-V/beta-5; test: Inhibition of integrin alphaVbeta5 receptor-mediated adhesion of human A498 cells to vitronectin after 1 hr by toluidine blue staining; format: cell-based; in short: as §1
Target sequence in this assay (P06756 31-889 limits assumed): as the sequence (P06756 31-889 limits assumed) above
Target sequence in this assay (P06756 891-1048 limits assumed): as the sequence (P06756 891-1048 limits assumed) above
Target sequence in this assay (P18084 24-799 limits assumed): as the sequence (P18084 24-799 limits assumed) above

Mus musculus [8] = test: AUC (0 to infinity) in nude mouse xenografted with human A2780 cells at 48 mg/kg, ip administered as single dose every fourth day for four times; format: ADME, organism-based; parameters: time infinity, dose 48 mg/kg, route intraperitoneal; conditions: in vivo
PC-3 = test: Cytotoxicity against human PC3 cells after 72 hrs by sulforhodamine B assay; format: functional, cell-based; conditions: PC-3, 72 h; in short: as §2
Integrin alpha-V/beta-5 [9] = target: T1, Integrin alpha-V/beta-5; test: Displacement of [125I]echistatin from integrin alphaVbeta5 receptor after 3 hrs by gamma counting; format: protein-complex assay
Target sequence in this assay (P06756 31-889 limits assumed): as the sequence (P06756 31-889 limits assumed) above
Target sequence in this assay (P06756 891-1048 limits assumed): as the sequence (P06756 891-1048 limits assumed) above
Target sequence in this assay (P18084 24-799 limits assumed): as the sequence (P18084 24-799 limits assumed) above

A2780 [10] = test: Antitumor activity against human A2780 cells xenografted in nude mouse assessed as tumor volume inhibition at 48 mg/kg, sc QD for 5 days measured after 17 days of tumor implantation relative to control; format: functional; conditions: route subcutaneous
In short: (§3)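 Nude mice bearing A2780 human ovarian carcinoma xenografts were dosed from day 2 after tumor injection, either ip every fourth day ×4 or sc daily ×5, at 10 mL/kg. Tumor volume was calculated from the shortest and longest diameters on day 16 or 17. TVI% is relative to vehicle-treated controls (mean ± SE, Mann–Whitney). Body weight was monitored for toxicity.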

Mus musculus [11] = test: Metabolic stability in nude mouse xenografted with human A2780 cells assessed as release of free namitecan in blood at 48 mg/kg, ip administered as single dose every fourth day for four times; format: ADME, organism-based; parameters: dose 48 mg/kg, route intraperitoneal; conditions: in vivo
A2780 [12] = test: Antitumor activity against human A2780 cells xenografted in nude mouse assessed as tumor volume inhibition at 48 mg/kg, ip administered as single dose every fourth day for four times measured after 16 days of tumor implantation relative to control; format: functional; conditions: 384 h, route intraperitoneal; in short: as §3
Integrin alpha-V/beta-3 [13] = target: T2, Integrin alpha-V/beta-3; test: Displacement of [125I]echistatin from integrin alphaVbeta3 receptor after 3 hrs by gamma counting; format: protein-complex assay
Target sequence in this assay (P05106 27-788 limits assumed): as the sequence (P05106 27-788 limits assumed) above
Target sequence in this assay (P06756 31-889 limits assumed): as the sequence (P06756 31-889 limits assumed) above
Target sequence in this assay (P06756 891-1048 limits assumed): as the sequence (P06756 891-1048 limits assumed) above

Mus musculus [14] = test: Metabolic stability in nude mouse xenografted with human A2780 cells assessed as release of free namitecan in blood at 48 mg/kg, sc QD for 5 days; format: ADME, organism-based; parameters: dose 48 mg/kg, route subcutaneous; conditions: in vivo, 120 h
Mus musculus [15] = test: AUC (0 to infinity) in nude mouse xenografted with human A2780 cells at 0.42 mg/kg, sc QD for 5 days; format: ADME, organism-based; parameters: time infinity, dose 0.42 mg/kg, route subcutaneous; conditions: in vivo, 120 h
A498 [16] = test: Cellular uptake in human A498 cells at 0.064 uM after 5 hrs by HPLC-FL analysis; format: ADME, cell-based; conditions: a498, 5 h
In short: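 A-498 cells (6.2 × 10⁵) were seeded in dishes and dosed 24 h later, then sampled at 5, 24, 48 and 72 h. Cells were PBS-washed, scraped, pelleted, lysed by five freeze–thaw cycles, and extracted with methanol/acetonitrile (1:1). Culture medium was extracted the same way. Analysis was by isocratic HPLC-FL (30% CH₃CN / 70% 0.1 M AcOH with 0.1% TEA, pH about 3.5), and lysate protein was measured by Bradford assay.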

Integrin alpha-V [17] = target: T3, Integrin alpha-V (Homo sapiens, UniProt P06756); test: Inhibition of integrin alphaV receptor-mediated adhesion of human PC3 cells to vitronectin after 1 hr by toluidine blue staining; format: cell-based; conditions: pc-3; in short: as §1
T3 sequence (P06756 31-889 limits assumed): as the sequence (P06756 31-889 limits assumed) above
T3 sequence (P06756 891-1048 limits assumed): as the sequence (P06756 891-1048 limits assumed) above

A2780 [18] = test: Antitumor activity against human A2780 cells xenografted in nude mouse assessed as tumor volume inhibition at 0.42 mg/kg, sc QD for 5 days measured after 17 days of tumor implantation relative to control; format: functional; conditions: route subcutaneous; in short: as §3
A2780 [19] = test: Antitumor activity against human A2780 cells xenografted in nude mouse assessed as tumor volume inhibition at 16.3 mg/kg, sc QD for 5 days; format: functional, organism-based; parameters: dose 16.3 mg/kg; in short: as §3
Integrin alpha-V [20] = target: T3, Integrin alpha-V; test: Binding affinity to integrin alphaV receptor in human PC3 cells; format: cell-based; conditions: PC-3
In short: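 Tumor cells in serum-free medium with 1% BSA were plated for 1 h on wells precoated with 5 µg/ml human vitronectin and blocked with 1% BSA. Compounds were tested at 0.1–100 µM. Adherent cells were fixed with 4% paraformaldehyde, stained with 1% toluidine blue, solubilized in 1% SDS and read by absorbance. IC50 ± SD from curve fitting.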

Integrin alpha-V/beta-5 [21] = target: T1, Integrin alpha-V/beta-5; test: Binding affinity to integrin alphaVbeta5 receptor in human A498 cells; format: cell-based
Integrin alpha-V/beta-5 [22] = target: T1, Integrin alpha-V/beta-5; test: Binding affinity to integrin alphaVbeta5 receptor in human A2780 cells; format: cell-based
Integrin alpha-V/beta-3 [23] = target: T2, Integrin alpha-V/beta-3; test: Binding affinity to integrin alphaVbeta3 receptor in human A498 cells; format: cell-based

Structure (SMILES) | Drug uptake (A498 [2]) | IC50 (Integrin alpha-V/beta-5 [3]) [µM] | IC50 (A498 [4]) [µM] | IC50 (A2780 [5]) [µM] | IC50 (Integrin alpha-V/beta-3 [6]) [µM] | IC50 (Integrin alpha-V/beta-5 [7]) [µM] | IC50 (PC-3) [µM] | IC50 (Integrin alpha-V/beta-5 [9]) [µM] | IC50 (Integrin alpha-V/beta-3 [13]; read-out: IC50) [µM] | also measured
CC[C@@]1(O)C(=O)OCc2c1cc1n(c2=O)Cc2c-1nc1ccccc1c2/C=N\OCCNC(=O)CCC[C@@H]1NC(=O)[C@@H](Cc2ccccc2)NC(=O)[C@H](CC(=O)O)NC(=O)CNC(=O)[C@H](CCCNC(=N)N)NC1=O | Active | 3.1 | 3.2 | 0.4 | 3.7 | 3.7 | 15 |  |  | AUC (Mus musculus [1]): 82 µg/h/mL; AUC (Mus musculus [8]): 82 µg/h/mL
CC[C@@]1(O)C(=O)OCc2c1cc1n(c2=O)Cc2c-1nc1ccccc1c2CCC=O |  |  |  | 0.015 |  |  | 0.12 |  |  | 
CC[C@@]1(O)C(=O)OCc2c1cc1n(c2=O)Cc2c-1nc1ccccc1c2/C=N/OCCNC(=O)COCCOCCOCC(=O)NCc1ccc(C[C@@H]2NC(=O)[C@@H](Cc3ccccc3)NC(=O)[C@H](CC(=O)O)NC(=O)CNC(=O)[C@H](CCCN=C(N)N)NC2=O)cc1 | Active | 1.8 | 0.74 | 0.18 | 3.1 | 3.1 | 27 | 0.0065 | 0.0125 | inhibition in vivo at 48 mg/kg (A2780 [10]): 37%; Activity (Mus musculus [11]): 2.5%; inhibition in vivo at 48 mg/kg (A2780 [12]): 43%; Activity (Mus musculus [14]): 2.5%
CC[C@@]1(O)C(=O)OCc2c1cc1n(c2=O)Cc2c-1nc1ccccc1c2/C=N\OCCN |  |  | 0.064 | 0.0049 |  |  | 0.36 |  |  | AUC (Mus musculus [15]): 2 µg/h/mL; Drug uptake (A498 [16]): Active; IC50 (Integrin alpha-V [17]): Not Active; inhibition in vivo at 0.42 mg/kg (A2780 [18]): 43%; inhibition (A2780 [19]): Toxic; IC50 (Integrin alpha-V/beta-3 [13]): Not Active
N=C(N)NCCC[C@@H]1NC(=O)[C@H](c2ccc(CNC(=O)CCC(=O)O)cc2)NC(=O)[C@@H](Cc2ccccc2)NC(=O)[C@H](CC(=O)O)NC(=O)CNC1=O |  | 9.5 | > 1000 | > 1000 | 34 | 34 | > 1000 | 0.0051 | 0.0376 | Activity (Integrin alpha-V [20]): Dose-dependent effect; Activity (Integrin alpha-V/beta-5 [21]): Dose-dependent effect; Activity (Integrin alpha-V/beta-5 [22]): Dose-dependent effect; Activity (Integrin alpha-V/beta-3 [23]): Dose-dependent effect
CC[C@@]1(O)C(=O)OCc2c1cc1n(c2=O)Cc2c-1nc1ccccc1c2/C=N/OCCNC(=O)CCC(=O)NCc1ccc(C[C@@H]2NC(=O)[C@@H](Cc3ccccc3)NC(=O)[C@H](CC(=O)O)NC(=O)CNC(=O)[C@H](CCCNC(=N)N)NC2=O)cc1 |  |  | 4.3 | 0.16 | 5.4 | 5.4 | 4.7 | 0.00839 | 0.00727 | 
